Measured values from ChEMBL document CHEMBL3351503, “Imidazopyridine- and purine-thioacetamide derivatives: potent inhibitors of nucleotide pyrophosphatase/phosphodiesterase 1 (NPP1)” (J Med Chem, 2014).

How the values were obtained:
[1] = target: T1, Ectonucleotide pyrophosphatase/phosphodiesterase family member 1 (Homo sapiens, UniProt P22413); test: Inhibition of human NPP1 using p-Nph-5'-TMP as substrate
T1 sequence (P22413 whole entry): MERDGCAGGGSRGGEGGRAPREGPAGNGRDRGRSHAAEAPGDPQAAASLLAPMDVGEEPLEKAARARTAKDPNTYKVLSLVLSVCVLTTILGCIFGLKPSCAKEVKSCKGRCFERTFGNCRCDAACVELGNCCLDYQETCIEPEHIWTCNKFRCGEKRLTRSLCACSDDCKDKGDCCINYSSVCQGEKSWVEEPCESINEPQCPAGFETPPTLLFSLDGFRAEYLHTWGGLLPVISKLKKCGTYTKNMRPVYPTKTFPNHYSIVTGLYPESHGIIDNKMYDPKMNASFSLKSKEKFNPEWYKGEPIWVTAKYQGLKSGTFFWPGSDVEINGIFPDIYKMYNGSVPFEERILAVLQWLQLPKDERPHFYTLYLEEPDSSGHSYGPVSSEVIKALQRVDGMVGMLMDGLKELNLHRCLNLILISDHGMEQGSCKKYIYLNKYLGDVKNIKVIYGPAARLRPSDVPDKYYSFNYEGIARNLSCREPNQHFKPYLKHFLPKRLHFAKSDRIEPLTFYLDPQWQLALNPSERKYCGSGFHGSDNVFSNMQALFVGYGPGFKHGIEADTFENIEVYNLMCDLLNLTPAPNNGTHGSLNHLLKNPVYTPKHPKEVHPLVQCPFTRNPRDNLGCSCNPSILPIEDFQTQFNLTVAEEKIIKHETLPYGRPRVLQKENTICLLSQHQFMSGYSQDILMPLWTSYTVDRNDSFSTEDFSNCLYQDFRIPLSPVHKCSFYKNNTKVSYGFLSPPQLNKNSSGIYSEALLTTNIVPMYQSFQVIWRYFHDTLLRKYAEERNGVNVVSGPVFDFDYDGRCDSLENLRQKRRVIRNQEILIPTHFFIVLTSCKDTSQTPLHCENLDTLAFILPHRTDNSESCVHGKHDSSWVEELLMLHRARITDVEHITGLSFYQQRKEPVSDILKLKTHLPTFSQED

[2] = target: T1, Ectonucleotide pyrophosphatase/phosphodiesterase family member 1; test: Competitive inhibition of human NPP1 using ATP as substrate by Lineweaver-Burk plot analysis
[3] = target: T1, Ectonucleotide pyrophosphatase/phosphodiesterase family member 1; test: Competitive inhibition of human NPP1 using p-Nph-5'-TMP as substrate by Lineweaver-Burk plot analysis
[4] = target: T2, Ectonucleotide pyrophosphatase/phosphodiesterase family member 1 (Homo sapiens) (UniProt P22413); test: Inhibition of human NPP1 using p-Nph-5'-TMP as substrate at 10 uM
T2 sequence (whole entry): T1 sequence (P22413 whole entry)
Method in brief: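 Single-point screen at 10 μM compound against soluble human NPP1 (20 ng), 400 μM p-Nph-5′-TMP, 50 mM Tris pH 9.0, 1 mM CaCl2, 200 μM ZnCl2, 37 °C 15 min, NaOH stop; percent inhibition from p-nitrophenolate absorbance at 400 nm; compounds in DMSO (10 mM stock).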

Autotaxin = Autotaxin (Homo sapiens, UniProt Q13822); test: Competitive inhibition of human NPP2 using lysophosphotidylcholine as substrate
[5] = target: T3, Ectonucleotide pyrophosphatase/phosphodiesterase family member 3 (Homo sapiens, UniProt O14638); test: Competitive inhibition of human NPP3 using ATP as substrate
T3 sequence (O14638 whole entry): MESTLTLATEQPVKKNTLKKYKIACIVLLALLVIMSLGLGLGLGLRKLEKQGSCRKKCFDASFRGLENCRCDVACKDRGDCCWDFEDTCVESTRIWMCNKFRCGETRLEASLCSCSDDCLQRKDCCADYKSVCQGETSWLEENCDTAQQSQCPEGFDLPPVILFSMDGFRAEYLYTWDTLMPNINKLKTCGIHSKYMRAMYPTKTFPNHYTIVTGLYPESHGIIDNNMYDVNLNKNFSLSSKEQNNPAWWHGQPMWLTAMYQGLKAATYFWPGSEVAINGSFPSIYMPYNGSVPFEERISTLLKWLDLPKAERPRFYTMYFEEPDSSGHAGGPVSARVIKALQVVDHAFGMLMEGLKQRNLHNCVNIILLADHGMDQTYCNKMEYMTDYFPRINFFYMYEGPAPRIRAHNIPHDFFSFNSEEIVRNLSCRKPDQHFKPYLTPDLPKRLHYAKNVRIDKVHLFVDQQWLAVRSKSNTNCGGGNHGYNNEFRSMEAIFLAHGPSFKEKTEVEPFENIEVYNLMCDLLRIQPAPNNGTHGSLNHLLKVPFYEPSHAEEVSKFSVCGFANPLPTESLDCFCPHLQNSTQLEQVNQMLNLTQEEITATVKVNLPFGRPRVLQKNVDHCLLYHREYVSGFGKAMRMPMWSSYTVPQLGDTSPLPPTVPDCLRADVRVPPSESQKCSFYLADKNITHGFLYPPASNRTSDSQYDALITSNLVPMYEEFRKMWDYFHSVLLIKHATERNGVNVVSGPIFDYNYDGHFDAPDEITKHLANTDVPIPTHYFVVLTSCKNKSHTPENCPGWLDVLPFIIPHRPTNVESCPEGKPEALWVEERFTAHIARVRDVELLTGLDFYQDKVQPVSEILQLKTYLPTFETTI

Compound | Ki [1] [µM] | Ki [2] [µM] | Ki [3] [µM] | inhibition [4] [%] | further results
COc1ccc(NC(=O)CSc2nc3c(SC)nc(N)nc3[nH]2)cc1OC | 3.65 | 67.9 | 3.65 | – | –
COc1ccc(NC(=O)CSc2nc3cccnc3[nH]2)c(OC)c1 | – | – | – | 8 | –
O=C(CSc1nc2cccnc2[nH]1)Nc1ccc(Cl)c(Cl)c1 | – | – | – | 10 | –
COc1ccc(NC(=O)CSc2nc3nccnc3[nH]2)cc1OC | 0.131 | 30.2 | 0.131 | – | –
COc1ccc(NC(=O)CSc2nc3c(N)ncnc3[nH]2)cc1OC | 0.005 | 18 | 0.005 | – | –
COc1ccc(NC(=O)CSc2nc3ccc(SC)nc3[nH]2)cc1OC | – | – | – | 59 | –
COc1ccc(NC(=O)CSc2nc3cc(Cl)cnc3[nH]2)cc1OC | 0.137 | 9.78 | 0.137 | – | –
COc1ccccc1NC(=O)CSc1nc2ccc[nH]c-2n1 | – | – | – | 21 | –
COc1ccc(CNC(=O)CSc2nc3cccnc3[nH]2)cc1OC | – | – | – | 0 | –
O=C(CSc1nc2cccnc2[nH]1)Nc1ccc(F)cc1 | – | – | – | 30 | –
COc1ccc(OC)c(NC(=O)CSc2nc3cccnc3[nH]2)c1 | – | – | – | 12 | –
COc1ccc(NC(=O)CSc2nc3ccc(N4CCOCC4)nc3[nH]2)cc1OC | – | – | – | 45 | –
CCOC(=O)c1cccc(NC(=O)CSc2nc3cccnc3[nH]2)c1 | – | – | – | 15 | –
O=C(CSc1nc2cccnc2[nH]1)Nc1ccccc1F | – | – | – | 13 | –
O=C(CSc1nc2cccnc2[nH]1)Nc1ccccc1 | – | – | – | 30 | –
COc1ccc(NC(=O)CSc2nc3cnccc3[nH]2)cc1OC | 0.0442 | 29.2 | 0.0442 | – | –
COc1ccc(NC(=O)CSc2ncc[nH]2)cc1OC | – | – | – | 64 | –
COc1ccc(NC(=O)CSc2nc3c(=O)[nH]c(=O)[nH]c3[nH]2)cc1OC | 0.0358 | 22.5 | 0.0358 | – | –
COc1ccc(NC(=O)CSc2nc3cncnc3[nH]2)cc1OC | 0.281 | 15.7 | 0.281 | – | –
COc1ccc(NS(=O)(=O)CSc2nc3ncccc3[nH]2)cc1OC | – | – | – | 50 | –
O=C(CSc1nc2cccnc2[nH]1)Nc1ccc(Cl)cc1 | – | – | – | 17 | –
COc1ccc(NC(=O)CSc2nc3ccc(N4CCCCC4)nc3[nH]2)cc1OC | – | – | – | 27 | –
COc1ccc(NC(=O)CSc2nc3cccnc3[nH]2)cc1 | – | – | – | 48 | –
CCn1c(=O)[nH]c(=O)c2nc(SCC(=O)Nc3ccc(OC)c(OC)c3)[nH]c21 | – | – | – | 43 | –
Cc1cccc(C)c1NC(=O)CSc1nc2cccnc2[nH]1 | – | – | – | 19 | –
CC(=O)c1cccc(NC(=O)CSc2nc3cccnc3[nH]2)c1 | – | – | – | 50 | –

Compound | Ki [1] [µM] | Ki [2] [µM] | Ki [3] [µM] | inhibition [4] [%] | further results
COc1ccc(NC(=O)CSc2nc3c(OC)nc(N)nc3[nH]2)cc1OC | 8.04 | 42.2 | 8.04 | – | –
COc1ccc(NC(=O)CSc2nc3c(N)nc(N)nc3[nH]2)cc1OC | 3.48 | 78 | 3.48 | – | –
COc1ccc2nc(SCC(=O)Nc3ccc(OC)c(OC)c3)[nH]c2n1 | – | – | – | – | Ki (Autotaxin): 71.2 µM; Ki [5]: 68.1 µM
COc1ccc(NC(=O)CSc2nc3c(OC(C)C)nc(N)nc3[nH]2)cc1OC | 11 | 89.7 | 11 | – | –
O=C(CSc1nc2cccnc2[nH]1)Nc1ccccc1Cl | – | – | – | 19 | –
COc1ccc(NC(=O)CSc2nc3c(N)nc(SC)nc3[nH]2)cc1OC | 0.152 | 26.7 | 0.152 | – | –
Cc1ccc(NC(=O)CSc2nc3cccnc3[nH]2)cc1C | – | – | – | 11 | –
COc1ccc(NC(=O)CSc2nc3ccc(N4CCN(C)CC4)nc3[nH]2)cc1OC | – | – | – | 35 | –
COc1ccc(NC(=O)C(C)Sc2nc3cccnc3[nH]2)cc1OC (centres undefined) | – | – | – | 6 | –
COc1cc(NC(=O)CSc2nc3cccnc3[nH]2)cc(OC)c1 | – | – | – | 38 | –
CN(C)c1ccc(NC(=O)CSc2nc3cccnc3[nH]2)cc1 | – | – | – | 23 | –
COc1ccc(NC(=O)CSc2nc3ccc(N(C)C)nc3[nH]2)cc1OC | – | – | – | 58 | –
COc1ccc(NC(=O)CSc2nc3ccccc3[nH]2)cc1OC | – | – | – | 34 | –
COc1cccc(NC(=O)CSc2nc3cccnc3[nH]2)c1 | – | – | – | 30 | –
N#Cc1cccc(NC(=O)CSc2nc3cccnc3[nH]2)c1 | – | – | – | 45 | –
COc1ccc(NC(=O)CCSc2nc3cccnc3[nH]2)cc1OC | – | – | – | 13 | –
COc1ccc(NC(=O)CSc2nc3c(=O)[nH]cnc3[nH]2)cc1OC | 0.02 | 14.3 | 0.02 | – | –
COc1ccc(NC(=O)CSc2nc3c(C)ccnc3[nH]2)cc1OC | 0.127 | 7.59 | 0.127 | – | –
CCOc1nc(N)nc2[nH]c(SCC(=O)Nc3ccc(OC)c(OC)c3)nc12 | 1.01 | 33.6 | 1.01 | – | –
COc1ccc(NC(=O)CSc2nc3ccc[nH]c-3n2)cc1OC | 0.217 | 22.3 | 0.217 | – | –
O=C(CSc1nc2cccnc2[nH]1)Nc1cccc(Br)c1 | – | – | – | 23 | –
Cc1ccc(NC(=O)CSc2nc3cccnc3[nH]2)c(Cl)c1 | – | – | – | 2 | –
COc1ccc(NC(=O)CSc2nc3c(=O)n(C)c(=O)n(C)c3[nH]2)cc1OC | – | – | – | 23 | –
COc1ccc(NC(=O)CSc2nc3cc(Br)cnc3[nH]2)cc1OC | 0.192 | 10.8 | 0.192 | – | –
COc1ccc(NC(=O)CSc2nc3ccc(OCC(F)(F)F)nc3[nH]2)cc1OC | – | – | – | 61 | –
